Data from ChEMBL document CHEMBL1147256, “Antibacterial xanthones from the leaves of Garcinia nigrolineata” (2003).
Converted amounts (≈) assume the structure as drawn. The source made the active and inactive calls. The calls are words filed in the database; no cut-off is given here.

What was measured:
Staphylococcus aureus [1] = experiment: Antibacterial activity against methicillin-resistant Staphylococcus aureus after 18 hrs by agar microdilution method; format: functional
How it was run: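 MRSA clinical isolate from Songklanakarin Hospital. Compounds were dissolved in DMSO, serially 2-fold diluted and mixed 1:100 into melted Mueller-Hinton agar, giving final concentrations of 128 to 0.03 μg/mL. Inoculum was spotted onto the agar and incubated at 35 °C for 18 h. MIC was the lowest concentration with no visible growth. Vancomycin was the positive control; DMSO-agar was the growth control.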

Staphylococcus aureus [2] = experiment: Antibacterial activity against methicillin-resistant Staphylococcus aureus at 16 ug/mL after 18 hrs by agar microdilution method; format: functional, organism-based
Staphylococcus aureus [3] = experiment: Antibacterial activity against methicillin-resistant Staphylococcus aureus at 32 ug/mL after 18 hrs by agar microdilution method; format: functional, organism-based

## CC(C)=CCc1ccc(O)c2oc3cc4c(c(O)c3c(=O)c12)C=CC(C)(C)O4
Staphylococcus aureus [1]
  Activity: inactive

## CC(C)=CCc1c(O)c(CC=C(C)C)c2oc3c(O)cccc3c(=O)c2c1O
Staphylococcus aureus [2]
  Activity: Active

## CC(C)(O)CCc1ccc(O)c2oc3cc4c(c(O)c3c(=O)c12)CCC(C)(C)O4
Staphylococcus aureus [1]
  Activity: inactive

## COC(C)(C)CCc1ccc(O)c2oc3cc(O)c(CC=C(C)C)c(O)c3c(=O)c12
Staphylococcus aureus [1]
  Activity: inactive

## CC(C)=CCc1ccc(O)c2oc3cc4c(c(O)c3c(=O)c12)CCC(C)(C)O4
Staphylococcus aureus [1]
  Activity: inactive

## CC(C)(O)CCc1c2c(c(O)c3c(=O)c4cccc(O)c4oc13)CCC(C)(C)O2
Staphylococcus aureus [1]
  Activity: inactive

## CC(C)=CCc1c2c(c3oc4c(O)cccc4c(=O)c3c1O)C=CC(C)(C)O2
Staphylococcus aureus [3]
  Activity: Active

## CC(C)(O)CCc1ccc(O)c2oc3cc4c(c(O)c3c(=O)c12)C=CC(C)(C)O4
Staphylococcus aureus [1]
  Activity: inactive

## CC(C)=CCc1c2c(c3oc4c(O)cccc4c(=O)c3c1O)CCC(C)(C)O2
Staphylococcus aureus [1]
  Activity: inactive

## CC(C)=CCc1c(O)cc2oc3c(O)ccc(CCC(C)(C)O)c3c(=O)c2c1O [NIGROLINEAXANTHONE N]
Staphylococcus aureus [1]
  MIC: 4 µg/mL (≈ 10 µM)

## CCOC(C)(C)CCc1c(O)cc2oc3c(O)ccc(CCC(C)(C)O)c3c(=O)c2c1O
Staphylococcus aureus [1]
  Activity: inactive

## CC(C)=CCC/C(C)=C/CCC1(C)C=Cc2c(cc(O)c3c(=O)c4cccc(O)c4oc23)O1 (configuration not stated)
Staphylococcus aureus [1]
  Activity: inactive
